In ChEMBL document CHEMBL4382253, “Isolation and Characterization of Anaephenes A-C, Alkylphenols from a Filamentous Cyanobacterium ( Hormoscilla sp., Oscillatoriales)” (J Nat Prod, 2018):
≈ marks a conversion by molar mass, not a printed value.

What was measured:
Bacillus cereus = assay: Antibacterial activity against Bacillus cereus ATCC 10987 NRS 248 measured after overnight incubation; format: functional
How it was run: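 B. cereus grown overnight in LB broth at 30 °C, diluted 10^6-fold in fresh medium. 2-fold serial broth microdilution in 96-well plates starting at 100 μM, DMSO or water as negative control. Triplicates. MIC is the lowest concentration with no visible turbidity.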

Pseudomonas aeruginosa = assay: Antibacterial activity against Pseudomonas aeruginosa PAO1 ATCC BAA-47 measured after overnight incubation; format: functional
How it was run: (§1)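 Strain precultured overnight in LB broth at 37 °C, then diluted 10^6-fold in fresh medium. 2-fold serial broth microdilution in 96-well plates from 100 μM top concentration, DMSO or water negative control. Triplicate wells. MIC taken as the lowest concentration showing no turbidity.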

[1] = tested on: Mycobacterium tuberculosis; assay: Antibacterial activity against Mycobacterium tuberculosis H37Ra ATCC 25177 measured after 1 week; format: functional; details: H37Ra ATCC 25177, 168 h
How it was run: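 M. tuberculosis H37Ra grown two weeks in Middlebrook 7H9, diluted to OD600 0.01; broth microdilution in 96-well plates, compounds given at 2-fold final concentration in first column then serially diluted 2-fold; DMSO or H2O negative control, streptomycin positive control; triplicates; incubated one week at 37 °C.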

Staphylococcus aureus = assay: Antibacterial activity against Staphylococcus aureus ATCC 25923 Seattle 1945 measured after overnight incubation; format: functional; how it was run: as §1
Saccharomyces cerevisiae = assay: Antifungal activity against Saccharomyces cerevisiae BY4741 measured after overnight incubation by spectrometric method; format: functional
How it was run: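 Yeast grown overnight in YPD at 30 °C. Cell density set by A660, final 10 × 10^5 cells/mL. 2-fold serial dilution in YPD from 100 μM, DMSO negative control, nystatin positive control starting at 25 μM. Triplicates, overnight incubation.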

HCT-116 = assay: Cytotoxicity against human HCT116 cells after 48 hrs by MTT assay; format: functional, cell-based; details: HCT-116, 48 h
How it was run: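 Cells kept in DMEM with 10% FBS and 1% antibiotic-antimycotic at 37 °C, 5% CO2. Seeded at 10,000 cells/well, treated after 24 h with a range of concentrations or DMSO. Viability read by MTT after 48 h.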

| Compound | MIC (Bacillus cereus) | MIC (Pseudomonas aeruginosa) | MIC [1] | MIC (Staphylococcus aureus) | MIC (Saccharomyces cerevisiae) | IC50 (HCT-116) |
| --- | --- | --- | --- | --- | --- | --- |
| O=C(O)c1cn(C2CC2)c2cc(N3CCNCC3)c(F)cc2c1=O [CIPROFLOXACIN] | 0.03 µg/mL (≈ 0.0905 µM) |  |  |  |  |  |
| CN[C@@H]1[C@H](O[C@H]2[C@H](O[C@H]3[C@H](O)[C@@H](O)[C@H](N=C(N)N)[C@@H](O)[C@@H]3N=C(N)N)O[C@@H](C)[C@]2(O)C=O)O[C@@H](CO)[C@H](O)[C@H]1O [STREPTOMYCIN] |  | 6.2 µg/mL (≈ 10.7 µM) | 3.1 µg/mL (≈ 5.33 µM) |  |  |  |
| C#CCCC/C=C/CCCCc1cccc(O)c1 | 6.1 µg/mL (≈ 25.2 µM) | > 24 µg/mL | > 24 µg/mL | 6.1 µg/mL (≈ 25.2 µM) | > 24 µg/mL | 71 µM |
| O=C(N[C@H](CO)[C@H](O)c1ccc([N+](=O)[O-])cc1)C(Cl)Cl [CHLORAMPHENICOL] |  |  |  | 4 µg/mL (≈ 12.4 µM) |  |  |
| CCC/C=C/CCCCc1cccc(O)c1 | 11 µg/mL (≈ 50.4 µM) | > 22 µg/mL | > 22 µg/mL | 22 µg/mL (≈ 101 µM) | > 22 µg/mL | 26 µM |
| NYSTATIN |  |  |  |  | 23 µg/mL |  |
| CCC/C=C/C=C/CCc1cccc(O)c1 | 22 µg/mL (≈ 102 µM) | > 22 µg/mL | > 22 µg/mL | 22 µg/mL (≈ 102 µM) | > 22 µg/mL | > 100 µM |
